Screening results: PubChem BioAssay, Broad Institute
Ecoli rRNA inh – inhibits bacterial ribosomal RNA function over humanized ribosomes; actives 1.6% (n = 350,000); E. coli WT GFP vs humanized-ribosome RFP mutants, fluorescence, 24 h; active compounds read low; DMSO median 0, no signal -100; AID 720706; GFP signal change (wild-type ribosome), % (concentration not given with the values);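 active = significant combined selectivity score with lowered wild-type GFP, culture density cut under 30%, mutant RFP and density less affected; inactive = any of these conditions unmet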
E-sel inducer – induces E-selectin expression in human endothelial cells | P16581 | HUVEC E-selectin immunofluorescence imaging; normalized: neutral wells 0, TNF-alpha wells 100 | activation, % at 7.58 µM | actives 0.37% (n = 260,000);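 active = mean E-selectin-positive cell signal at least 10% of the positive control, reached in at least 60% of replicates, without over 20% cell loss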
Target sequence (P16581 whole entry, looked up): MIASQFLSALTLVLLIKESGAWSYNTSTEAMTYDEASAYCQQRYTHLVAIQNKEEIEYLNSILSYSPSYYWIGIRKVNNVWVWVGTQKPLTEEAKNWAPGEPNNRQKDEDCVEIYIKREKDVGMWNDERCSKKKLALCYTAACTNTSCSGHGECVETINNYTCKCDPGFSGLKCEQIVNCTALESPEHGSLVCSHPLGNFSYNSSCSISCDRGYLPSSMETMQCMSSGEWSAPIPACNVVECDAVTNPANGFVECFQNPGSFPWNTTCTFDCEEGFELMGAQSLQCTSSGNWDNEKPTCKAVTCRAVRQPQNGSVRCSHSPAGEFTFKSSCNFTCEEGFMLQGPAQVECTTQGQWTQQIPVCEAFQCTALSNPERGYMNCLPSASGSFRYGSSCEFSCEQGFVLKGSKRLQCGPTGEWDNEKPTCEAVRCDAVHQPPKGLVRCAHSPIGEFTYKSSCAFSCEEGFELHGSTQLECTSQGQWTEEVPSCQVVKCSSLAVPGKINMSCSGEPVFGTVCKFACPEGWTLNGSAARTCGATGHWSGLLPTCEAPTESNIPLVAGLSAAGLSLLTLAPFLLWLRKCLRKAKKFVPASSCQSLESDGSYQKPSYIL
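Assay system: HUVEC primary endothelial cells. Input: 3,000 HUVEC seeded per well. Doses: one compound dose added by pin transfer. Read-out basis: % PE-positive cells. Benchmarks: TNF-alpha high, DMSO low. Detection: immunofluorescence imaging. Buffer or medium: EGM-2, gelatin.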
DENV2 CPE rescue – DENV2-induced cell death inhibition; DENV2-infected cells, cytopathic effect rescue, plate reader; AID 651640; actives 1.7% (n = 350,000); CPE inhibition, % at 9.99 µM; in the data active = CPE inhibition above about 20%, passing the limit was not always enough; tested in BHK-21 cells
Cneo AK release – causes C. neoformans cell lysis; lysis activity, % at 15 µM; AID 651654; adenylate kinase release luminescence, 4 h; normalised: neutral wells 0, clomiphene wells 100; actives 0.2% (n = 360,000);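 active = mean lysis activity across replicates of at least 80%, whatever share of replicates individually reach that level; inactive = mean lysis activity below 80%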
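Assay system: Cryptococcus neoformans yeast cells / Dosing: single-point compound dose / Timing: 4 h at 37 °C static, read 1 h later / Measured by: luminescence of released adenylate kinase using an AK detection reagent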
miR-122 sensor – miR-122 inhibition in Huh7 cells. Huh7 miR-122 Renilla luciferase sensor, 48 h; neutral wells = 0, positive control = 100. activation (reporter increase), % at 12.5 µM. actives 0.3% (n = 340,000). AID 602342;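 active = mean replicate activation score at least 90 and every replicate individually at or above 90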;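 note: higher luciferase means less miR-122 activity so hits act as miR-122 inhibitors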
A number is an active result; - = inactive; ? = inconclusive; . = no result shown; ! = a repeat was not active; [ ] = remark or other dose. Hits are enriched below; roughly 3.1% of the tested compounds scored in any of these assays.

SMILES | Ecoli rRNA inh | E-sel inducer | DENV2 CPE rescue | Cneo AK release | miR-122 sensor
Cc1ccc(NCC(=O)N/N=C/c2cccc(Br)c2)cc1 | -23 | - | 31 | - | -
COCC(=O)N1CC2(C1)[C@@H](c1ccc(-c3ccc(F)cc3)cc1)[C@H](CO)N2C(C)=O | - | - | - | . | .
C[C@H]1CN([C@@H](C)CO)C(=O)Cc2cc(NC(=O)CCC(F)(F)F)ccc2O[C@H]1CN(C)Cc1ccc(-c2ccccc2)cc1 | - | - | 57.3 | - | -
Cc1cc2c(sc3c(C)ccc(C)c32)c(C)n1 | -34.8 | - | ? | - | -
CC(=O)N(C)C[C@@H]1Oc2cc(Br)ccc2S(=O)(=O)N([C@H](C)CO)C[C@@H]1C | - | - | 36! | - | -
COc1ccccc1/C=C/C(=O)Nc1ccc(S(=O)(=O)Nc2cc(C)on2)cc1 | -35 | - | - | - | -
O=[N+]([O-])c1ccc(C[n+]2cccc(O)c2)cc1 | - | - | 67 | - | -
CC(C)NC(=O)N(C)C[C@H]1Oc2ccc(NC(=O)Cc3ccccc3)cc2C(=O)N([C@H](C)CO)C[C@@H]1C | - | - | 52! | - | -
O=C1[C@H]2[C@@H](c3ccccc3)N[C@]3(CCCN(Cc4ccc(Cl)cc4)C3=O)[C@H]2C(=O)N1Cc1ccccc1 | - | - | 44 | - | -
Cc1noc(C)c1S(=O)(=O)Nc1ccc2c(c1)C(=O)N([C@@H](C)CO)C[C@H](C)[C@H](CN(C)C(=O)CCCN(C)C)OCCCC[C@@H](C)O2 | - | - | - | - | -
Cc1noc(C)c1S(=O)(=O)Nc1ccc2c(c1)CC(=O)N([C@@H](C)CO)C[C@@H](C)[C@@H](CN(C)Cc1ccc(C(=O)Nc3ccccc3N)cc1)O2 | - | . | - | . | .
COc1ccc2c3c(n(C)c2c1)[C@@H](CO)N(C(=O)CN(C)C)CC31CN(C(=O)C2CCC2)C1 | - | - | - | . | .
CCCC(=O)Nc1ccc2c(c1)C(=O)N(C)C[C@@H](OC)[C@H](C)CN(C(=O)c1ccccc1F)[C@@H](C)CO2 | - | - | 44 | - | -
O=C(O)c1ccc[n+](Cc2ccc([N+](=O)[O-])cc2)c1 | - | - | - | - | -
O=C(CCN1CCOCC1)N/N=C/c1cc([N+](=O)[O-])ccc1OC(F)F | - | . | 22 | - | -
Cc1ccc(C(=O)Nc2ccc(O)cc2C(=O)O)cc1C | -25 | . | - | - | -
CCOC(=O)c1ccc(S(=O)(=O)NC2CCCCCCC2)n1C | . | . | . | - | 128
COc1ccc(CC(=O)O/N=C(\N)c2ccc(OC)cc2)cc1 | -19 | . | - | - | .
CO[C@H]1CN(C)C(=O)c2cc(NC(=O)c3ccc(Oc4ccccc4)cc3)ccc2OC[C@@H](C)NC[C@H]1C | - | - | 26 | - | .
C[C@H]1CN([C@@H](C)CO)S(=O)(=O)c2ccc(C#CC3CC3)cc2O[C@@H]1CN(C)Cc1ccc(F)cc1 | - | . | - | - | -
C[C@H](CO)N1C[C@H](C)[C@@H](CN(C)C)Oc2c(NC(=O)C3CCOCC3)cccc2C1=O | - | - | 40.3 | - | -
C[C@H](CO)N1C[C@H](C)[C@@H](CN(C)Cc2cccc3c2OCCCO3)OCc2cnnn2CCCC1=O | - | - | - | - | -
O=C(O)c1ccc(N/N=C/C2=C(N3CCOCC3)C(=C\c3ccccc3)/CC2)cc1 | -36 | . | - | - | -
C[C@H](CO)N1C[C@H](C)[C@@H](CN(C)Cc2ccc(Cl)c(Cl)c2)Oc2ccc(NC(=O)CCCCCC(=O)Nc3ccccc3N)cc2CC1=O | - | - | - | . | .
Cc1cc(C(=O)Nc2cccc3c2O[C@H](CN(C)S(=O)(=O)c2ccccc2)[C@H](C)CN([C@H](C)CO)C3=O)n(C)n1 | - | - | - | 90.0 | -
SMILES | Ecoli rRNA inh | E-sel inducer | DENV2 CPE rescue | Cneo AK release | miR-122 sensor
COc1ccc(C(=O)c2cc([N+](=O)[O-])ccc2N2CCOCC2)cc1 | -19 | - | - | . | .
O=C(/C=C/Nc1ccccc1)c1ccc(Cl)cc1Cl | - | . | - | - | .
CCS(=O)(=O)N[C@H]1CC[C@H](CC(=O)N2CCCCC2)O[C@H]1CO | . | . | - | - | .
CC(C)NC(=O)Nc1ccc2c(c1)C(=O)N([C@@H](C)CO)C[C@@H](C)[C@@H](CN(C)CC1CCCCC1)OCCCC[C@H](C)O2 | - | - | - | - | -
O=C(O)c1cccc(N2C(=O)c3ccc(Oc4ccc(Cl)cc4)cc3C2=O)c1 | -36 | . | - | . | .
C[C@@H]1CN([C@@H](C)CO)C(=O)c2cc(C3=CCCC3)cnc2O[C@@H]1CN(C)Cc1cccnc1 | - | - | - | - | .
CCn1c2ccccc2c2cc(NC(=O)COC(=O)c3cc(OC)c(OC)cc3OC)ccc21 | - | . | 41 | - | .
Cc1ccc(S(=O)(=O)Nc2ccc3c(c2)C(=O)N([C@@H](C)CO)C[C@@H](C)[C@H](CN(C)S(=O)(=O)c2cn(C)cn2)OCCCC[C@@H](C)O3)cc1 | - | - | 21 | - | -
COc1cc(C2C3=C(COC3=O)Oc3cc4c(cc32)OCO4)ccc1O (centres undefined) | - | - | - | . | -
CN(c1ccccc1)S(=O)(=O)c1cccc(NC(=O)CCNC(=O)c2ccccc2)c1 | - | - | - | - | .
Cc1ccc(N=C2C(=O)Nc3c(C)cccc32)cc1 | - | - | - | - | -
CCS(=O)(=O)N[C@@H]1C=C[C@H](CC(=O)Nc2ccc(-c3ccccc3)cc2)O[C@@H]1CO | - | - | 70.3 | - | -
CC(=NNC(=O)c1cccc(S(=O)(=O)N2CCCC2)c1)c1ccccc1 | - | . | - | - | .
O=C(C[C@@H]1C=C[C@@H](NC(=O)C2CCC2)[C@H](CO)O1)NCc1ccncc1 | - | - | - | - | .
CCCCN(CCCC)S(=O)(=O)c1ccc(OC)c2ncccc12 | . | . | . | - | -
COC(=O)c1c(C(=O)OC)c(-c2ccc(Cl)c(Cl)c2)n2c1CCC2 | -29.4 | . | - | . | -
CCOC(=O)c1cc(S(=O)(=O)NC2CCCCC2)cn1C | - | . | - | - | ?
